Data published in ChEMBL document CHEMBL1949525, “Boranophosphate isoster controls P2Y-receptor subtype selectivity and metabolic stability of dinucleoside polyphosphate analogues” (J Med Chem, 2012).
Values belong to the compound of their own block, whether it stands above or below them. Activity calls are given as the source filed them. The rule behind the calls is not given here.

Key:
[1] = target: P2Y purinoceptor 1 (Meleagris gallopavo) (UniProt P49652); assay: Antagonist activity at turkey P2Y purinoceptor 1 expressed in human 1321N1 cells assessed as inhibition of 2-Sme-ADP-induced increase in intracellular calcium concentration by spectrofluorimetry; assay type: functional, cell-based
Sequence of P2Y purinoceptor 1 (Meleagris gallopavo) (P49652 whole entry): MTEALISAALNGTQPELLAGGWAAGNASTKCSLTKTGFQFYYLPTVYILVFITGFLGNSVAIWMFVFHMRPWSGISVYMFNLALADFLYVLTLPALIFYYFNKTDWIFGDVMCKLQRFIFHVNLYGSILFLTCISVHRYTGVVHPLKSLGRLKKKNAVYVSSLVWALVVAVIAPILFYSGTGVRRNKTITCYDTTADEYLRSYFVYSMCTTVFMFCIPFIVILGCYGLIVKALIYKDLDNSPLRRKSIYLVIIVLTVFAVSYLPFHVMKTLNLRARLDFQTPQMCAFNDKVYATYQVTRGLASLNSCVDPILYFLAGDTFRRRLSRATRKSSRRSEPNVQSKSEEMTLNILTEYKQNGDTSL
How it was run: (§1)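 Fura-2-loaded 1321N1 transfectants (turkey P2Y1, human P2Y2/P2Y4, rat P2Y6) in Hepes-buffered saline, pH 7.4, at 37 °C. Analogues were tested against equimolar reference agonist: 2-MeS-ADP for P2Y1, UTP for P2Y2/4, UDP for P2Y6. Blockade of the [Ca2+]i rise was followed by dual-excitation spectrofluorometry.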

[2] = target: T1, P2Y purinoceptor 2 (Homo sapiens, UniProt P41231); assay: Antagonist activity at human P2Y purinoceptor 2 expressed in human 1321N1 cells assessed as inhibition of UTP-induced increase in intracellular calcium concentration by spectrofluorimetry; assay type: functional, cell-based; how it was run: as §1
T1 sequence (P41231 whole entry): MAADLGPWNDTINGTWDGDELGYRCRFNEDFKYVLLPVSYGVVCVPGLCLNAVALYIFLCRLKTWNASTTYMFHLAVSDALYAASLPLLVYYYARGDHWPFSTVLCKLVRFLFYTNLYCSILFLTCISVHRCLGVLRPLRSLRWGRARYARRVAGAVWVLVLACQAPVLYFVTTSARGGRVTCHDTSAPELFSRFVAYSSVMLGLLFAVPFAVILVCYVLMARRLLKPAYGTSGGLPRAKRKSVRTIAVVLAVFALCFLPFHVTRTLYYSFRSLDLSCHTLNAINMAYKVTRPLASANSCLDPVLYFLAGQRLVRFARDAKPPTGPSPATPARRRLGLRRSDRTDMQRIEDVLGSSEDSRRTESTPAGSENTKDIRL

[3] = target: T2, P2Y purinoceptor 4 (Homo sapiens, UniProt P51582); assay: Antagonist activity at human P2Y purinoceptor 4 expressed in human 1321N1 cells assessed as inhibition of UTP-induced increase in intracellular calcium concentration by spectrofluorimetry; assay type: functional, cell-based; how it was run: as §1
T2 sequence (P51582 whole entry): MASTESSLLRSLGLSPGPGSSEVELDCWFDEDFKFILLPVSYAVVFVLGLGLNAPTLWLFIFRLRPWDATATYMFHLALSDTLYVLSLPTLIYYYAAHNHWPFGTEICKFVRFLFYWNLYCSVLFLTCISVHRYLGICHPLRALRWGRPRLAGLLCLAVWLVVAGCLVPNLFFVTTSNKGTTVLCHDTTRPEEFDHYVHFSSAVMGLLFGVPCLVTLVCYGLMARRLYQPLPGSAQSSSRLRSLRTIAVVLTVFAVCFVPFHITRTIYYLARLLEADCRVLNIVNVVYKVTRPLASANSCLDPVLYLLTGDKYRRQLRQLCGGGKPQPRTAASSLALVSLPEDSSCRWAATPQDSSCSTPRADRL

[4] = target: P2Y purinoceptor 6 (Rattus norvegicus) (UniProt Q63371); assay: Antagonist activity at rat P2Y purinoceptor 6 expressed in human 1321N1 cells assessed as inhibition of UDP-induced increase in intracellular calcium concentration by spectrofluorimetry; assay type: functional, cell-based; how it was run: as §1
Sequence of P2Y purinoceptor 6 (Rattus norvegicus) (Q63371 whole entry): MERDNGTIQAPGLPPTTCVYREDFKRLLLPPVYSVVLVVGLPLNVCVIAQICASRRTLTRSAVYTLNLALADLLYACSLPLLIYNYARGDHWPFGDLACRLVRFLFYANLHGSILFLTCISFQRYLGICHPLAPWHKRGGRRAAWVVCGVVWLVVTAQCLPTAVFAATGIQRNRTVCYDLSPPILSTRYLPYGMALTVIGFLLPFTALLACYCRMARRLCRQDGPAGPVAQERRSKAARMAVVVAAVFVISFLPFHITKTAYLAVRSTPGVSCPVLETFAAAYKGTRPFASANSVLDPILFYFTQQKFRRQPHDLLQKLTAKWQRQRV

[5] = target: P2Y purinoceptor 1 (Meleagris gallopavo) (UniProt P49652); assay: Agonist activity at turkey P2Y purinoceptor 1 expressed in human 1321N1 cells assessed as increase in intracellular calcium concentration at 100 uM by spectrofluorimetry; assay type: functional, cell-based
[6] = system: e-NPP1; assay: (§2) Stability of the compound assessed as human e-NPP1-mediated hydrolysis at pH 8.5 after 20 mins by HPLC analysis; assay type: ADME; settings: human, human e-NPP1 enzyme, pH 8.5; read-out: Drug degradation
How it was run: (§3)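 Human NPP1 preparation preincubated 3 min at 37 °C in 1 mM CaCl2, 200 mM NaCl, 10 mM KCl, 100 mM Tris, pH 8.5. Started with 0.2 mM dinucleotide solution (added volume) and stopped after 20 min in ice-cold perchloric acid. Neutralised with KOH, then NMP formation followed by HPLC. Percent substrate hydrolysed is the mean of two experiments run in triplicate.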

[7] = as §2; assay type: ADME; settings: buffer, pH 8.5, 20 min; how it was run: as §3
[8] = Chemical stability of the compound at pH mimicking gastric juice acidity; assay type: physicochemical; settings: simulated gi fluid
[9] = Chemical stability of the compound at physiological conditions; assay type: physicochemical
[10] = target: P2Y purinoceptor 1 (Meleagris gallopavo) (UniProt P49652); assay: (§4) Agonist activity at turkey P2Y purinoceptor 1 expressed in human 1321N1 cells assessed as increase in intracellular calcium concentration by spectrofluorimetry; assay type: functional, cell-based
[11] = target: T1, P2Y purinoceptor 2; assay: Agonist activity at human P2Y purinoceptor 2 expressed in human 1321N1 cells assessed as increase in intracellular calcium concentration by spectrofluorimetry; assay type: functional, cell-based; settings: for EC50: 1321-n1
[12] = target: T1, P2Y purinoceptor 2; assay: Agonist activity at human P2Y purinoceptor 2 expressed in human 1321N1 cells assessed as increase in intracellular calcium concentration at 100 uM by spectrofluorimetry; assay type: functional, cell-based
[13] = target: P2Y purinoceptor 1 (Meleagris gallopavo, UniProt P49652); assay: as §4; assay type: functional, cell-based; settings: read-out: EC50
Sequence of P2Y purinoceptor 1 (P49652 whole entry): as the sequence (P49652 whole entry) above

[14] = target: T2, P2Y purinoceptor 4; assay: Agonist activity at human P2Y purinoceptor 4 expressed in human 1321N1 cells assessed as increase in intracellular calcium concentration by spectrofluorimetry; assay type: functional, cell-based; settings: 1321-n1
How it was run: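 1321N1 astrocytoma cells (no endogenous P2Y receptors) stably expressing hP2Y4, grown in DMEM with 5% FBS, penicillin/streptomycin and 500 μg/mL G-418. Fura-2-loaded cell suspensions; compounds applied at various concentrations, 37 °C, 10 mM Hepes-buffered saline pH 7.4 with 1 mM CaCl2/MgCl2. Peak [Ca2+]i rise by dual-excitation fluorometry gives EC50; UTP reference agonist; three experiments on separate days.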

[15] = target: P2Y purinoceptor 6 (Rattus norvegicus, UniProt Q63371); assay: Agonist activity at rat P2Y purinoceptor 6 expressed in human 1321N1 cells assessed as increase in intracellular calcium concentration by spectrofluorimetry; assay type: functional, cell-based; settings: read-out: EC50
Sequence of P2Y purinoceptor 6 (Q63371 whole entry): as the sequence (Q63371 whole entry) above
How it was run: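 1321N1 astrocytoma cells lacking endogenous P2Y receptors, stably transfected with turkey P2Y1, human P2Y2, human P2Y4 or rat P2Y6, grown in DMEM with 5% FBS, penicillin/streptomycin and 500 µg/mL G-418. Fura-2-loaded cell suspensions were exposed at 37 °C in 10 mM Hepes-buffered saline, pH 7.4, with 1 mM CaCl2 and 1 mM MgCl2. Peak [Ca2+]i rise by dual-excitation spectrofluorometry across concentrations; EC50 from curve fits; three experiments on separate days per subtype.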

SMILES: BP(=O)(OC[C@H]1O[C@@H](n2ccc(=O)[nH]c2=O)[C@H](O)[C@@H]1O)OP(=O)(O)OP(=O)(O)OC[C@H]1O[C@@H](n2ccc(=O)[nH]c2=O)[C@H](O)[C@@H]1O.CCCCN(CCCC)CCCC.CCCCN(CCCC)CCCC.CCCCN(CCCC)CCCC (stereo in doubt; 11B)
Activity [1]: inactive | Activity [2]: inactive | Activity [3]: inactive | Activity [4]: inactive | Activity [5]: Active

SMILES: O=c1ccn([C@@H]2O[C@H](COP(=O)(O)OP(=O)(O)OP(=O)(O)OC[C@H]3O[C@@H](n4ccc(=O)[nH]c4=O)[C@H](O)[C@@H]3O)[C@@H](O)[C@H]2O)c(=O)[nH]1
metabolised at 20 min [6]: 21%

SMILES: BP(=O)(OP(=O)(O)OP(=O)(O)OC[C@H]1O[C@@H](n2cnc3c(N)ncnc32)[C@H](O)[C@@H]1O)OP(=O)(O)OP(=O)(O)OC[C@H]1O[C@@H](n2cnc3c(N)ncnc32)[C@H](O)[C@@H]1O.CCCCN(CCCC)CCCC.CCCCN(CCCC)CCCC.CCCCN(CCCC)CCCC.CCCCN(CCCC)CCCC.CCCCN(CCCC)CCCC
Stability [7]: Unstable | Stability [8]: Stable | Stability [9]: Stable | Activity [10]: Active | Activity [11]: inactive

SMILES: BP(=O)(OC[C@H]1O[C@@H](n2ccc(=O)[nH]c2=O)[C@H](O)[C@@H]1O)OP(=O)(O)OP(=O)(O)OP(=O)(O)OC[C@H]1O[C@@H](n2ccc(=O)[nH]c2=O)[C@H](O)[C@@H]1O.CCCCN(CCCC)CCCC.CCCCN(CCCC)CCCC.CCCCN(CCCC)CCCC.CCCCN(CCCC)CCCC (stereo in doubt; 13B)
Activity [1]: inactive | Activity [2]: inactive | Activity [3]: inactive | Activity [4]: inactive | Activity [5]: Active

SMILES: Nc1ncnc2c1ncn2[C@@H]1O[C@H](COP(=O)(O)OP(=O)(O)OP(=O)(O)OP(=O)(O)OC[C@H]2O[C@@H](n3ccc(=O)[nH]c3=O)[C@H](O)[C@@H]2O)[C@@H](O)[C@H]1O
metabolised at 20 min [6]: 18%

SMILES: BP(=O)(OP(=O)(O)OP(=O)(O)OC[C@H]1O[C@@H](n2ccc(=O)[nH]c2=O)[C@H](O)[C@@H]1O)OP(=O)(O)OP(=O)(O)OC[C@H]1O[C@@H](n2ccc(=O)[nH]c2=O)[C@H](O)[C@@H]1O.CCCCN(CCCC)CCCC.CCCCN(CCCC)CCCC.CCCCN(CCCC)CCCC.CCCCN(CCCC)CCCC.CCCCN(CCCC)CCCC
Stability [7]: Stable | Stability [8]: Stable | Stability [9]: Stable | Activity [10]: inactive | Activity [11]: inactive

SMILES: BP(=O)(OP(=O)(O)OC[C@H]1O[C@@H](n2ccc(=O)[nH]c2=O)[C@H](O)[C@@H]1O)OP(=O)(O)OC[C@H]1O[C@@H](n2ccc(=O)[nH]c2=O)[C@H](O)[C@@H]1O.CCCCN(CCCC)CCCC.CCCCN(CCCC)CCCC.CCCCN(CCCC)CCCC
Stability [7]: Stable | Stability [8]: Stable | Stability [9]: Stable | Activity [10]: inactive | Activity [11]: inactive

SMILES: Nc1ncnc2c1ncn2[C@@H]1O[C@H](COP(=O)(O)OP(=O)(O)OP(=O)(O)OC[C@H]2O[C@@H](n3cnc4c(N)ncnc43)[C@H](O)[C@@H]2O)[C@@H](O)[C@H]1O
metabolised at 20 min [6]: 22%

SMILES: BP(=O)(OP(=O)(O)OC[C@H]1O[C@@H](n2ccc(=O)[nH]c2=O)[C@H](O)[C@@H]1O)OP(=O)(O)OP(=O)(O)OC[C@H]1O[C@@H](n2ccc(=O)[nH]c2=O)[C@H](O)[C@@H]1O.CCCCN(CCCC)CCCC.CCCCN(CCCC)CCCC.CCCCN(CCCC)CCCC.CCCCN(CCCC)CCCC (stereo in doubt; 7A)
metabolised at 20 min [6]: 3% | EC50 [14]: Not Active | EC50 [15]: 1930 nM

SMILES: Nc1ncnc2c1ncn2[C@@H]1O[C@H](COP(=O)(O)OP(=O)(O)OP(=O)(O)OP(=O)(O)OC[C@H]2O[C@@H](n3cnc4c(N)ncnc43)[C@H](O)[C@@H]2O)[C@@H](O)[C@H]1O [DIADENOSINE TETRAPHOSPHATE]
metabolised at 20 min [6]: 17%

SMILES: BP(=O)(OP(=O)(O)OC[C@H]1O[C@@H](n2ccc(=O)[nH]c2=O)[C@H](O)[C@@H]1O)OP(=O)(O)OP(=O)(O)OC[C@H]1O[C@@H](n2ccc(=O)[nH]c2=O)[C@H](O)[C@@H]1O.CCCCN(CCCC)CCCC.CCCCN(CCCC)CCCC.CCCCN(CCCC)CCCC.CCCCN(CCCC)CCCC (stereo in doubt; 7B)
Activity [1]: inactive | Activity [2]: inactive | Activity [3]: inactive | Activity [4]: inactive | Activity [5]: Active

SMILES: BP(=O)(OC[C@H]1O[C@@H](n2ccc(=O)[nH]c2=O)[C@H](O)[C@@H]1O)OP(=O)(O)OP(=O)(O)OC[C@H]1O[C@@H](n2ccc(=O)[nH]c2=O)[C@H](O)[C@@H]1O.CCCCN(CCCC)CCCC.CCCCN(CCCC)CCCC.CCCCN(CCCC)CCCC (stereo in doubt; 11A)
Drug degradation ([7]; 20 min): 0% | EC50 [13]: 4400 nM | EC50 [11]: Not Active | EC50 [14]: Not Active | EC50 [15]: 720 nM

The remaining lines, values ahead:

Activity [1]: inactive | Activity [2]: inactive | Activity [3]: inactive | Activity [4]: inactive | Activity [12]: Active
SMILES: BP(=O)(OP(=O)(O)OC[C@H]1O[C@@H](n2ccc(=O)[nH]c2=O)[C@H](O)[C@@H]1O)OP(=O)(O)OP(=O)(O)OC[C@H]1O[C@@H](n2cnc3c(N)ncnc32)[C@H](O)[C@@H]1O.CCCCN(CCCC)CCCC.CCCCN(CCCC)CCCC.CCCCN(CCCC)CCCC.CCCCN(CCCC)CCCC (stereo in doubt; 9A) [listing 1 of 2 here]

metabolised at 20 min [6]: 3% | EC50 [13]: 500 nM | EC50 [14]: Not Active | EC50 [15]: 20900 nM
SMILES: BP(=O)(OP(=O)(O)OC[C@H]1O[C@@H](n2ccc(=O)[nH]c2=O)[C@H](O)[C@@H]1O)OP(=O)(O)OP(=O)(O)OC[C@H]1O[C@@H](n2cnc3c(N)ncnc32)[C@H](O)[C@@H]1O.CCCCN(CCCC)CCCC.CCCCN(CCCC)CCCC.CCCCN(CCCC)CCCC.CCCCN(CCCC)CCCC (stereo in doubt; 9A) [listing 2 of 2 here]

metabolised at 20 min [6]: 1.6% | EC50 [13]: 3000 nM | EC50 [11]: Not Active | EC50 [14]: Not Active
SMILES: BP(=O)(OP(=O)(O)OC[C@H]1O[C@@H](n2cnc3c(N)ncnc32)[C@H](O)[C@@H]1O)OP(=O)(O)OP(=O)(O)OC[C@H]1O[C@@H](n2cnc3c(N)ncnc32)[C@H](O)[C@@H]1O.CCCCN(CCCC)CCCC.CCCCN(CCCC)CCCC.CCCCN(CCCC)CCCC.CCCCN(CCCC)CCCC (stereo in doubt; 6A)

metabolised at 20 min [6]: 1.5% | EC50 [11]: Not Active | EC50 [14]: Not Active | EC50 [15]: 1290 nM
SMILES: BP(=O)(OP(=O)(O)OC[C@H]1O[C@@H](n2cnc3c(N)ncnc32)[C@H](O)[C@@H]1O)OP(=O)(O)OP(=O)(O)OC[C@H]1O[C@@H](n2ccc(=O)[nH]c2=O)[C@H](O)[C@@H]1O.CCCCN(CCCC)CCCC.CCCCN(CCCC)CCCC.CCCCN(CCCC)CCCC.CCCCN(CCCC)CCCC (stereo in doubt; 8A) [listing 1 of 2 here]

Activity [1]: inactive | Activity [2]: inactive | Activity [3]: inactive | Activity [4]: inactive | Activity [5]: Active
SMILES: BP(=O)(OP(=O)(O)OC[C@H]1O[C@@H](n2cnc3c(N)ncnc32)[C@H](O)[C@@H]1O)OP(=O)(O)OP(=O)(O)OC[C@H]1O[C@@H](n2ccc(=O)[nH]c2=O)[C@H](O)[C@@H]1O.CCCCN(CCCC)CCCC.CCCCN(CCCC)CCCC.CCCCN(CCCC)CCCC.CCCCN(CCCC)CCCC (stereo in doubt; 8A) [listing 2 of 2 here]
